“Also recorded” adds a separate entry of the source. Read-outs that look alike come from different tables or passages of the source. Ends that are not written are not given here.
Experiments:
SR microsomes = settings: ref [19], [26], [55]; cited from earlier work
RyR2 (ryanodol-modified) = RyR2 (ryanodol-modified) (Canis lupus familiaris, UniProt A0A8I3MT21); assay type: biochemical, dog; settings: for probability of ryanodol-induced modification: n=5 paired (Fig. 6)
cardiac RyR2 [1] = target: T1, cardiac RyR2 (Canis lupus familiaris, UniProt A0A8I3MT21); assay type: biochemical, dog
cardiac RyR2 [2] = target: T1, cardiac RyR2; test: Induction of subconductance states; assay type: biochemical, dog
In short: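 Dog ventricular SR microsomes fused into PE/PS/PC (5:4:1) bilayers. Solutions: cis HEPES 250 mM/Tris 118 mM, trans HEPES 250 mM/Ca(OH)2 53 mM, pH 7.4. Cytosolic Ca2+ buffered with BAPTA/dibromo-BAPTA; Ca2+/caffeine-activated channel; peptide added cis. Four-minute records were filtered at 500 Hz (Vm ≥0) or 400 Hz (Vm <0). P_substate = substate time/total time, scored frame-by-frame (100 ms frames, events >3 ms) or from Gaussian-fitted all-points histograms. Paired t-test.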

ryanodine-modified RyR2 = ryanodine-modified RyR2 (Canis lupus familiaris, UniProt A0A8I3MT21); test: Peptide/IpTxA action on ryanodine-modified RyR2 in planar lipid bilayers; assay type: biochemical, dog
RyR2 with IpTxA = test: Interaction of peptides with IpTxA-modified RyR2 in planar lipid bilayers; assay type: biochemical, dog; settings: for apparent dissociation constant from RyR2 (1/dwell time): 500 µM KIFMK
In short: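 Dog cardiac RyR2 was recorded in planar bilayers with HEPES-Ca2+ trans and HEPES-Tris cis at pH 7.4, Ca2+/caffeine-activated, with cytosolic IpTxA at 50 nM and Vm +10 mV. Peptide was then added cis. Block events (dwell time, number, P_block = fraction of time at baseline) were scored frame-by-frame on 4-min records, separately during full openings and during IpTxA-induced substates. Means ± S.E.M.; paired t-test.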

RyRs = settings: ryanodine locks channels open; ref [3], [45]; cited from earlier work
[3] = IpTxA plus ryanodol, +10 mV, 40 min
[4] = ryanodol, control before IpTxA (Fig. 7A, B)
[5] = 500 µM KIFMK, frame by frame analysis
[6] = Shaker B 2 µM n=4, KIFMK 500 µM n=8

Chain of ryanodine-modified RyR2 (A0A8I3MT21 1-4967): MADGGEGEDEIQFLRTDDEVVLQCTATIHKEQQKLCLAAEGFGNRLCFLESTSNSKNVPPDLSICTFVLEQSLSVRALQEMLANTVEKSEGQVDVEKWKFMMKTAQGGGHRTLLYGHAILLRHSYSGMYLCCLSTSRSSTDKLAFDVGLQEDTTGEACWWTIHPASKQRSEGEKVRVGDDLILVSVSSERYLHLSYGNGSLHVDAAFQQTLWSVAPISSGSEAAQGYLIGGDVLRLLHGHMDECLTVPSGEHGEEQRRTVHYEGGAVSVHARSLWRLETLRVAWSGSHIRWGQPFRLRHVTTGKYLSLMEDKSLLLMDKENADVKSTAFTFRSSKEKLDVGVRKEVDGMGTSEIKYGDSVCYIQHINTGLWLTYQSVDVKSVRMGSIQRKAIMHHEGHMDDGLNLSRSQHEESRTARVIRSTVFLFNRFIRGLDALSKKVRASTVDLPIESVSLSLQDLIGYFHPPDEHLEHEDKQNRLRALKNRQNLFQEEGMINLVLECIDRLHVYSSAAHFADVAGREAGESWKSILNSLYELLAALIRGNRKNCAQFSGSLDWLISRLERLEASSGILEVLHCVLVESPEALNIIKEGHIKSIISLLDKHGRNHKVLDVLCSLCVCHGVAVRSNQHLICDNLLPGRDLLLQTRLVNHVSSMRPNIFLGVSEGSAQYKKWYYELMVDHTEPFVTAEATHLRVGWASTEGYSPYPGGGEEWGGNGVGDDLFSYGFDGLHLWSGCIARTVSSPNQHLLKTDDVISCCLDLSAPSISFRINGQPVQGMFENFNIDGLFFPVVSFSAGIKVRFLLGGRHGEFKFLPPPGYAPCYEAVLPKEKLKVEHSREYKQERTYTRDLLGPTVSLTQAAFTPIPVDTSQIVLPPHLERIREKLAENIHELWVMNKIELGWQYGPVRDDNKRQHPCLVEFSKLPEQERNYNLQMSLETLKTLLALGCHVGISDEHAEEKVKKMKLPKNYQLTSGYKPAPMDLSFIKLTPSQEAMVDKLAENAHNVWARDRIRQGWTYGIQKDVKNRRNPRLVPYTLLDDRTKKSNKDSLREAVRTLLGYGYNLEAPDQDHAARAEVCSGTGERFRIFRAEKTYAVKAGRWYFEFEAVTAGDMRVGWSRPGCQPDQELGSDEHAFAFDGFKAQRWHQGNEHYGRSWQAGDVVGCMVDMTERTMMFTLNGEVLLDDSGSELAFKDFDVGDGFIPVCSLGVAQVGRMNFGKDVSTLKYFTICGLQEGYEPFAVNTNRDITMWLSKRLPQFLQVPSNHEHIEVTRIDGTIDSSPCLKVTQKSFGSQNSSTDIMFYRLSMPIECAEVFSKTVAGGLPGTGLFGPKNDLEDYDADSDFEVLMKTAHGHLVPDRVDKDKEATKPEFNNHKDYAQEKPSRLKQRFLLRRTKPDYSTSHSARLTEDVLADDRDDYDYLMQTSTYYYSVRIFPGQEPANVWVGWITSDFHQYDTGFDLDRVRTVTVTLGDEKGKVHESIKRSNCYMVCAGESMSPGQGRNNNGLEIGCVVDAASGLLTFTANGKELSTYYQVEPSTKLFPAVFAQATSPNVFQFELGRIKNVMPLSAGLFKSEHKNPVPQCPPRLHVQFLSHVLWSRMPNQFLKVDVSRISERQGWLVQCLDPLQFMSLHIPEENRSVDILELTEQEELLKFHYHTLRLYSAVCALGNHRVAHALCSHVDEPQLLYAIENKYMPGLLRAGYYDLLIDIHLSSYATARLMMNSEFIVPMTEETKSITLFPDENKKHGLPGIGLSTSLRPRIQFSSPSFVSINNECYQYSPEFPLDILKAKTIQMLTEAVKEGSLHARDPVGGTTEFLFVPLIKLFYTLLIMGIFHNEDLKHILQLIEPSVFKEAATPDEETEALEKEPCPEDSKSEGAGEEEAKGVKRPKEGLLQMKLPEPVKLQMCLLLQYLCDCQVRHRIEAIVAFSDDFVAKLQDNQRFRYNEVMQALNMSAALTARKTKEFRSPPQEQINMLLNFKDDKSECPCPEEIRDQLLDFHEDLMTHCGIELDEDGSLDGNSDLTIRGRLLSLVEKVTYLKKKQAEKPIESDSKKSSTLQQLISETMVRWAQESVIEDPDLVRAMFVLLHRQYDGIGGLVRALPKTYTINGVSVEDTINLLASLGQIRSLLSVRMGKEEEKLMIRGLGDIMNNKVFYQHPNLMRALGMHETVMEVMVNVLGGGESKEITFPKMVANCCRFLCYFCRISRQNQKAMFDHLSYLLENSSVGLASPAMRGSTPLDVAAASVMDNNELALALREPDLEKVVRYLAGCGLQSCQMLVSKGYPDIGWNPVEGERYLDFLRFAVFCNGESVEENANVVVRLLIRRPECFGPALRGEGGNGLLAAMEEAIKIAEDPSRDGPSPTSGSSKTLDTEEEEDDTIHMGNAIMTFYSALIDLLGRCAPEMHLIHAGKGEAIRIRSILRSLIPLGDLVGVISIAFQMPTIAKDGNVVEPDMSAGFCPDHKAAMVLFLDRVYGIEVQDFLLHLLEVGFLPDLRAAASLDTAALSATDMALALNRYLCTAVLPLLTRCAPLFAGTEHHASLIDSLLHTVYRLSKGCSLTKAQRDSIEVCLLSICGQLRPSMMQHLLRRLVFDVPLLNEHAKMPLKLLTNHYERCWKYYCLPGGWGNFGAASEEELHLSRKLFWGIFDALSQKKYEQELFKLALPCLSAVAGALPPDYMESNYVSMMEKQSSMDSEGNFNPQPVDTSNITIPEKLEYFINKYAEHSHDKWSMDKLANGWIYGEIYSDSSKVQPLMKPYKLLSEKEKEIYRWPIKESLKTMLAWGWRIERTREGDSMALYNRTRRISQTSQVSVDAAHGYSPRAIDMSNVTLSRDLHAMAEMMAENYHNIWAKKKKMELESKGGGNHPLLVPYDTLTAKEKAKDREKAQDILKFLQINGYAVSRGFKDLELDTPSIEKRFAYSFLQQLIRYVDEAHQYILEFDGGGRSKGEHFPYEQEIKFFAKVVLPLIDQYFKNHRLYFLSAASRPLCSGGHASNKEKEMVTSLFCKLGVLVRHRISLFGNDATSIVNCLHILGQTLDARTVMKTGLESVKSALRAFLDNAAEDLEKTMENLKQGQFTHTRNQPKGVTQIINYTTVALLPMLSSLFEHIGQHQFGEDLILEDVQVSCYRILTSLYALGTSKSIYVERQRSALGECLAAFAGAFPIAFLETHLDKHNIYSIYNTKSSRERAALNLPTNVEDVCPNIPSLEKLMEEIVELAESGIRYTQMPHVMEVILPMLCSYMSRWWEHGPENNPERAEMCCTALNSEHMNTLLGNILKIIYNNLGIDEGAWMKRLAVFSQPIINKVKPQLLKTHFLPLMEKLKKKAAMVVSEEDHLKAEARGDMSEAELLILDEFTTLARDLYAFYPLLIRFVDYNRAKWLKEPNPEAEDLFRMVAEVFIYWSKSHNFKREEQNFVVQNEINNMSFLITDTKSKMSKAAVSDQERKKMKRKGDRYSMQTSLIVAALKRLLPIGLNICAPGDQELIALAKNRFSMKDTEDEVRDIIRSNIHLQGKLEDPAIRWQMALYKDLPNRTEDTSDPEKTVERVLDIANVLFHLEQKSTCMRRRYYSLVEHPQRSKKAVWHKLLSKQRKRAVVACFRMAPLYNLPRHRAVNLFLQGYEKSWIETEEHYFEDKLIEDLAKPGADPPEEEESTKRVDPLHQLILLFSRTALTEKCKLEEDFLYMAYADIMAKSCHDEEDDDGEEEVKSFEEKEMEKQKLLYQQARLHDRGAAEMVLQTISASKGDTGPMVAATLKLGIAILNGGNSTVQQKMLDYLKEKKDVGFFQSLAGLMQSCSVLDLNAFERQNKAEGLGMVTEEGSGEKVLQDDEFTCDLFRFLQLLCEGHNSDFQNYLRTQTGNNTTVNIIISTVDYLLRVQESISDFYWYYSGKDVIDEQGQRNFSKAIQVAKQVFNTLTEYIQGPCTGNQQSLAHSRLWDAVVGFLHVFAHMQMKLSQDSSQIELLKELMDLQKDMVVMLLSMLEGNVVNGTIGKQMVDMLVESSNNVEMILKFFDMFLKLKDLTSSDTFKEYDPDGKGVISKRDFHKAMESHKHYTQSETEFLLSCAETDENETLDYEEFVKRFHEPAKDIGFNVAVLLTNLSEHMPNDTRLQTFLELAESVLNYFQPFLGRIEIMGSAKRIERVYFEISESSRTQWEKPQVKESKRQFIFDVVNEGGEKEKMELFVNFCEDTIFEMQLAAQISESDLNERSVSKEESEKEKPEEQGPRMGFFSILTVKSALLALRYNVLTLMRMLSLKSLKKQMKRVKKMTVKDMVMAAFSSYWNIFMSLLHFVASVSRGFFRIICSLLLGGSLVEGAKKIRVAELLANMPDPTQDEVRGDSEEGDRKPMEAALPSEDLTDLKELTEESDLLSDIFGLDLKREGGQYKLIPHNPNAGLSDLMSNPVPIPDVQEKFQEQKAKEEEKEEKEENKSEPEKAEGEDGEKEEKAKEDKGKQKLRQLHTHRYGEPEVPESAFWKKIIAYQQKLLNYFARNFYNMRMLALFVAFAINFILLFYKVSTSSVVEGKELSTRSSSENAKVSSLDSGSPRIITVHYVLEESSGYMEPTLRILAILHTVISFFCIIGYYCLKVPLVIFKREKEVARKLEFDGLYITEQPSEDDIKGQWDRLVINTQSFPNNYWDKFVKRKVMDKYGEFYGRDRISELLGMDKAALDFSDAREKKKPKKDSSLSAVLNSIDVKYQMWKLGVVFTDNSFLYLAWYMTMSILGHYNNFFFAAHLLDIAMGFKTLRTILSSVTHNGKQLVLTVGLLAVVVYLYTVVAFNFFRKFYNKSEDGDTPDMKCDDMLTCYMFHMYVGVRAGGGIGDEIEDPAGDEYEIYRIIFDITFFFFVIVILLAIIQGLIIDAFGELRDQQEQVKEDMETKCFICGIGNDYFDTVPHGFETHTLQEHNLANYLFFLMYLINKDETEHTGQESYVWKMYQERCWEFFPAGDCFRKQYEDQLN
T1 sequence (A0A8I3MT21 1-4967): as above
Chain of RyR2 (ryanodol-modified) (A0A8I3MT21 1-4967): as above

TSAQKAKAEERKRRKMSRGL [Peptide A]
[3H] ryanodine binding to SR microsomes (SR microsomes): enhances [^3H] ryanodine binding to SR microsomes

CC(C)[C@@]1(O)[C@@H](O)[C@@]2(O)[C@@]3(C)C[C@]4(O)O[C@@]5([C@H](O)[C@@H](C)CC[C@]35O)[C@@]2(O)[C@]14C [ryanodol]
probability of R (ryanodol alone) after IpTxA (RyR2 (ryanodol-modified); 50 nM IpTxA): decreased dramatically | probability of ryanodol-induced modification (RyR2 (ryanodol-modified); 20 µM ryanodol, 0 mV, before Peptide A): 0.58 ± 0.04 | probability of ryanodol-induced modification (RyR2 (ryanodol-modified); 20 µM ryanodol, 0 mV, with 5 µM Peptide A): 0.76 ± 0.05 | action on ryanodol-modified RyR2 or on ryanodol binding (RyR2 (ryanodol-modified); 20 µM ryanodol, 5 µM Peptide A, 0 mV): increased dwell times for ryanodol-modified states | number of R substate events (RyR2 (ryanodol-modified); [3]): 98 events | number of transitions R→Open (RyR2 (ryanodol-modified); [3]): 5 times | number of transitions i→R+i (RyR2 (ryanodol-modified); [3]): 6 times | decrease of probability of ryanodol modification from 0 to +20 mV (RyR2 (ryanodol-modified); n=6): 52 ± 11% | relative rate of transition i→R+i (RyR2 (ryanodol-modified); ryanodol binding to IpTxA-modified channel, +10 mV): 14.6 | relative rate of transition Open→R (RyR2 (ryanodol-modified); ryanodol binding to open channel, +10 mV): 130 | relative rate of transition R+i→i (RyR2 (ryanodol-modified); ryanodol dissociation with IpTxA bound, +10 mV): 144 | preferred sequence of binding Open→R→R+i, share of cases (RyR2 (ryanodol-modified); ryanodol first, then IpTxA, +10 mV): 93% | probability of full opening (RyR2 (ryanodol-modified); [4]): ~ 80% | probability of ryanodol state (RyR2 (ryanodol-modified); [4]): ~ 20% | total probability of ryanodol binding (R and R+i), increased (RyR2 (ryanodol-modified); with 50 nM IpTxA, all voltages tested but +30 mV): ~ 40%

CC[C@H](C)[C@H](NC(=O)[C@H](CCCCN)NC(C)=O)C(=O)N[C@@H](Cc1ccccc1)C(=O)N[C@@H](CCSC)C(=O)N[C@@H](CCCCN)C(N)=O [KIFMK, acetyl-KIFMK-amide]
duration of block events (cardiac RyR2 [1]; 0 mV): intermediate duration | mean duration of block events (cardiac RyR2 [1]; 0 mV, Peptide A n=4, KIFMK n=6, mean ± SEM): 5.3 ± 0.3 ms | d (fraction of the membrane potential acting at the site) (cardiac RyR2 [1]; Woodhull fit, z = 6 Peptide A, 7 Shaker B, 2 KIFMK): 1.2 ± 0.3 | increase in frequency of substates (cardiac RyR2 [2]; 500 µM KIFMK vs before addition, n=5 paired observations): 37 ± 9 times | substate level 1, of full conductance (cardiac RyR2 [2]; [5]): ~ 27.3 ± 0.3% | substate level 2, of full conductance (cardiac RyR2 [2]; [5]): ~48.6 ± 0.7% | substate level 3, of full conductance (cardiac RyR2 [2]; [5]): ~72.3 ± 0.5% | frequency of substates (cardiac RyR2 [2]; 500 µM KIFMK, n=5 paired observations, control 0.9 ± 0.3): 22.1 ± 4.4 events/min | substate amplitude level 1, in the absence of ryanodine (cardiac RyR2 [2]; KIFMK, n=8): 27 ± 1% | substate amplitude level 3, in the absence of ryanodine (cardiac RyR2 [2]; KIFMK, n=8): 74 ± 2% | substate level, ~30% of full RyR2 conductance (cardiac RyR2 [2]; discussion summary): ~ 30% | substate level, ~50% of full RyR2 conductance (cardiac RyR2 [2]; discussion summary): ~50% | substate level, ~70% of full RyR2 conductance (cardiac RyR2 [2]; discussion summary): ~70% | predominant substate level, of the ryanodine-modified conductance (ryanodine-modified RyR2; KIFMK 500 µM): ~ 52% | block dwell time (ryanodine-modified RyR2; KIFMK 500 µM, ryanodine-modified, n=6): 29.9 ± 10.5 ms | increase of block dwell time with ryanodine (ryanodine-modified RyR2; KIFMK 500 µM, n=6): 316 ± 62% | substate amplitude level 1, of full openings of ryanodine-modified channel (ryanodine-modified RyR2; [6]): 31 ± 1% | substate amplitude level 2, of full openings of ryanodine-modified channel (ryanodine-modified RyR2; [6]): 51 ± 1% | substate amplitude level 3, of full openings of ryanodine-modified channel (ryanodine-modified RyR2; [6]): 75 ± 1% | decrease of probability of block on changing 0 mV to +20 mV (ryanodine-modified RyR2; in the presence of ryanodine): 83% | decrease of probability of substates on changing 0 mV to +20 mV (ryanodine-modified RyR2; in the presence of ryanodine): 61% | action during IpTxA-induced substates versus full openings (RyR2 with IpTxA; 50 nM IpTxA, +10 mV, Peptide A 20 µM, Shaker B 40 µM, KIFMK 500 µM): able to block the IpTxA-modified channel; also recorded: the probability of blocking the channels was significantly lower during IpTxA-induced substates than during full openings | apparent dissociation constant from RyR2 (1/dwell time) (RyR2 with IpTxA; during IpTxA substates, 50 nM IpTxA, +10 mV): 3.1 s⁻¹ | apparent dissociation constant from RyR2 (1/dwell time) (RyR2 with IpTxA; during full openings, 50 nM IpTxA, +10 mV): 166 s⁻¹ | action during IpTxA-ryanodine sub-substates (RyR2 with IpTxA; ryanodine-modified RyR2 with IpTxA, results not shown): only induced some block events

ryanodine
effect of ryanodine on channel gating (ryanodine-modified RyR2; 2 µM ryanodine): channels are locked open; closures are brief and extremely rare | slope conductance of modified state, of full openings (RyRs): ~ 40%

Cn1c(=O)c2c(ncn2C)n(C)c1=O [caffeine]
Po with Ca2+ and caffeine (cardiac RyR2 [1]; most channels, Ca2+ 10 µM + caffeine 5 mM, before peptides): > 0.9

— paper PMC2738596 (Biochimica et biophysica acta, 2008)
